Measured values reported in ChEMBL document CHEMBL3352233, “N-[6-(4-butanoyl-5-methyl-1H-pyrazol-1-yl)pyridazin-3-yl]-5-chloro-1-[2-(4-methylpiperazin-1-yl)-2-oxoethyl]-1H-indole-3-carboxamide (SAR216471), a novel intravenous and oral, reversible, and directly acting P2Y12 antagonist” (J Med Chem, 2014).

Experiments:
[1] = test system: Salmonella typhimurium; assay: Mutagenicity in Salmonella typhimurium by Ames II test in presence of liver S9 fraction; assay type: toxicity, organism-based; settings: salmonella enterica subsp. enterica serovar typhimurium
[2] = test system: Salmonella typhimurium; assay: Mutagenicity in Salmonella typhimurium by Ames II test in absence of liver S9 fraction; assay type: toxicity, organism-based; settings: salmonella enterica subsp. enterica serovar typhimurium
[3] = test system: Rattus norvegicus; assay: Ex vivo inhibition of platelet aggregation in po dosed Sprague-Dawley rat after 2 hrs; assay type: functional
Procedure, shortened: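 Oral gavage in male Sprague−Dawley rats (250−300 g, 6 per batch), vehicle 5% glucose water with 5% Cremophor and 3% glycofurol. Blood is collected 2 h after dosing from the abdominal aorta into 3.8% citrate under pentobarbital. PRP is prepared at 300g for 5 min. ADP-induced aggregation is quantified as the 6-min absorbance AUC, given as % inhibition.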

[4] = Metabolic stability in human liver microsomes assessed as compound metabolism after 20 mins incubation in presence of 1 mM NADPH; assay type: ADME; settings: liver microsomes, read-out: Drug metabolism
Procedure, shortened: (§1)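 Hepatic microsomal fractions are incubated with compound for 20 min with 1 mM NADPH. Result is reported as % metabolized, i.e. 100 minus % unchanged compound.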

[5] = Permeability across human Caco2 cells; assay type: ADME, cell-based; settings: Caco-2, read-out: permeability
Procedure, shortened: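 Permeation is measured across a Caco2 cell monolayer and reported in 10⁻⁷ cm·s⁻¹.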

[6] = Metabolic stability in rat liver microsomes assessed as compound metabolism after 20 mins incubation in presence of 1 mM NADPH; assay type: ADME; settings: liver microsomes, read-out: Drug metabolism; procedure, shortened: as §1
[7] = Metabolic stability in mouse liver microsomes assessed as compound metabolism after 20 mins incubation in presence of 1 mM NADPH; assay type: ADME; settings: read-out: Drug metabolism
Procedure, shortened: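 Compound incubated with mouse hepatic microsomal fractions for 20 min with 1 mM NADPH. Read-out is % metabolism, meaning 100 minus % unchanged compound.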

[8] = test system: Hepatocyte; assay: Intrinsic metabolic clearance in human hepatocytes measured per 10^6 cells after 24 hrs; assay type: ADME, cell-based
Procedure, shortened: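 Human hepatocytes incubated with compound for 24 h to measure in vitro metabolism. Clearance reported in mL·h⁻¹·(10⁶ hepatocytes)⁻¹.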

[9] = test system: Hepatocyte; assay: Intrinsic metabolic clearance in human hepatocytes measured assessed as CYP3A4 contribution per 10^6 cells after 24 hrs; assay type: ADME, cell-based
[10] = target: P2Y purinoceptor 12 (Homo sapiens, UniProt Q9H244); assay: Displacement of [33P]2MeS-ADP from P2Y12 receptor (unknown origin) transfected in CHO cells after 30 mins by scintillation counting analysis; assay type: cell-based
Procedure, shortened: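 P2Y12-expressing CHO cells (35 × 10³/sample) in PBS with 1 mM EDTA and 0.2% BSA are exposed to compound for 30 min. [³³P]2-MeS-ADP (0.16 nM) is then added for 15 min at 20 °C, in triplicate. Filtration separates free from bound ligand, followed by scintillation counting. Nonspecific binding uses 1 mM unlabeled ADP. IC50 comes from a four-parameter logistic fit with asymptotes fixed at 0 and 100. n = 2.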

[11] = test system: Rattus norvegicus; assay: Ex vivo inhibition of platelet aggregation in Sprague-Dawley rat at 10 mg/kg, po after 2 hrs; assay type: functional; settings: Rattus norvegicus, Sprague-Dawley, po, 2 h
Procedure, shortened: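 Male Sprague−Dawley rats (250−300 g), 6 per batch, are dosed by stomach tube at 10 mL/kg of a 1 mg/mL solution in 5% glucose water containing 5% Cremophor and 3% glycofurol. At 2 h, aortic blood is drawn into 3.8% citrate (1:9) under pentobarbital. PRP is prepared at 300g for 5 min. ADP aggregation is read as the 6-min absorbance AUC and expressed as % inhibition.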

[12] = test system: Rattus norvegicus; assay: Ex vivo inhibition of platelet aggregation in Sprague-Dawley rat at 10 mg/kg, po after 6 hrs; assay type: functional; settings: Rattus norvegicus, Sprague-Dawley, po, 6 h
Procedure, shortened: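 Time-course study in Sprague−Dawley rats after a 10 mg/kg oral dose in glucose/Cremophor/glycofurol vehicle. Aortic citrated blood is sampled at intervals over the hours after dosing. PRP is prepared at 300g for 5 min. ADP-induced aggregation is measured as the 6-min absorbance AUC and reported as % inhibition.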

[13] = Solubility in water at pH 4.9; assay type: physicochemical

Chain of P2Y purinoceptor 12 (Q9H244 whole entry): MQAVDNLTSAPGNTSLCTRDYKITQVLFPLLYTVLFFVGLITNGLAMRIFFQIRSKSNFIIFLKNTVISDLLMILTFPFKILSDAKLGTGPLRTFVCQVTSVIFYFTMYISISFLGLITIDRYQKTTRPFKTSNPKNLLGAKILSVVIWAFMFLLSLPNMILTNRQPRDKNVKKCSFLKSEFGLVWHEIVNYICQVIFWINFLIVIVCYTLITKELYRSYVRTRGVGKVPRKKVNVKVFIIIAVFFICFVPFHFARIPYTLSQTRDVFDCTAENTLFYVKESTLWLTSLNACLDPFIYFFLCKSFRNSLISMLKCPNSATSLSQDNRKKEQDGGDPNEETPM

| SMILES | Activity [1] | Activity [2] | metabolised at 20 min [4] [%] | Papp [5] [×10⁻⁶ cm/s] | further results |
| --- | --- | --- | --- | --- | --- |
| CCCC(=O)c1cnn(-c2ccc(N)nc2)c1C | Non-toxic | Non-toxic |  |  |  |
| CCCC(=O)c1cnn(C2CCN(N)CC2)c1C | Non-toxic | Non-toxic |  |  |  |
| CCCC(=O)c1cnn(-c2ccc(N)cc2)c1C | Toxic | Non-toxic |  |  |  |
| COC(=O)[C@H](c1ccccc1Cl)N1CCc2sccc2C1 [CLOPIDOGREL] |  |  |  |  | ED50 [3]: 2.6 mg/kg |
| CCCC(=O)c1cnn(-c2ccc(O)cc2)c1C | Non-toxic | Non-toxic |  |  |  |
| CCCC(=O)c1cnn(-c2cnc(N)cn2)c1C | Non-toxic | Non-toxic |  |  |  |
| CCCSc1nc(N[C@@H]2C[C@H]2c2ccc(F)c(F)c2)c2nnn([C@@H]3C[C@H](OCCO)[C@@H](O)[C@H]3O)c2n1 [TICAGRELOR] |  |  | 20 | 7.5 | ED50 [3]: 1.59 mg/kg |
| CCCC(=O)c1cnn(-c2ccc(N)c(C(=O)O)c2)c1C | Non-toxic | Non-toxic |  |  |  |
| CCCC(=O)c1cnn(C2CCN(NC(=O)c3cn(CC(=O)N4CCN(C)CC4)c4ccc(Cl)cc34)CC2)c1C |  |  | 59 | 0.1 | metabolised at 20 min [6]: 13%; metabolised at 20 min [7]: 3%; CLH [8]: 0.05 mL/h; Activity [9]: 35%; ED50 [3]: 0.95 mg/kg; inhibition [3]: Dose-dependent effect; IC50 [10]: 7 nM |
| CCCC(=O)c1cnn(-c2ccc(NC(=O)c3cn(CC(=O)N4CCN(CCOC)CC4)c4ccc(Cl)cc34)cc2)c1C |  |  | 47 | 4.3 | metabolised at 20 min [6]: 11%; inhibition in vivo at 10 mg/kg [11]: 68%; inhibition in vivo at 10 mg/kg [12]: 65%; IC50 [10]: 15 nM |
| CCCC(=O)c1cnn(-c2cnc(N)s2)c1C | Toxic | Non-toxic |  |  |  |
| CCCC(=O)c1cnn(-c2ccc(NC(=O)c3cn(CC(=O)N4CCN(C)CC4)c4ccc(C)cc34)cc2)c1C.Cl |  |  | 39 | 4 | metabolised at 20 min [6]: 41%; inhibition in vivo at 10 mg/kg [11]: 33%; solubility [13]: 760 µg/mL; IC50 [10]: 31 nM |
